Laboratory results published in ChEMBL document CHEMBL1961794, “Regulation of circadian behaviour and metabolism by synthetic REV-ERB agonists” (Nature, 2012).
The source made the active and inactive calls. The calls are words filed in the database; no cut-off is given here.

How the values were obtained:
[1] = tested on: Mus musculus; assay: Change in plasma triglycerides in diet-induced obese mice over 30 days at 100 mg/kg ip; format: functional, organism-based; design: dose 100 mg/kg; conditions: C57BL/6
[2] = tested on: Mus musculus; assay: Change in total plasma cholesterol in diet-induced obese mice over 30 days at 100 mg/kg ip; format: functional, organism-based; design: dose 100 mg/kg; conditions: C57BL/6
[3] = tested on: Mus musculus; assay: Change in plasma NEFA (non-esterified fatty acids) in diet-induced obese mice over 30 days at 100 mg/kg ip; format: functional, organism-based; design: dose 100 mg/kg; conditions: C57BL/6
[4] = tested on: Mus musculus; assay: Change in plasma glucose in diet-induced obese mice over 30 days at 100 mg/kg ip; format: functional, organism-based; design: dose 100 mg/kg; conditions: C57BL/6
[5] = tested on: Mus musculus; assay: Change in plasma insulin in diet-induced obese mice over 30 days at 100 mg/kg ip; format: functional, organism-based; design: dose 100 mg/kg; conditions: C57BL/6
[6] = tested on: Mus musculus; assay: Change in plasma leptin in diet-induced obese mice over 30 days at 100 mg/kg ip; format: functional, organism-based; design: dose 100 mg/kg; conditions: C57BL/6
[7] = tested on: Mus musculus; assay: Change in plasma IL-6 in diet-induced obese mice over 30 days at 100 mg/kg ip; format: functional, organism-based; design: dose 100 mg/kg; conditions: C57BL/6
[8] = molecular target: T1, Nuclear receptor subfamily 1 group D member 1 (Homo sapiens, UniProt P20393); assay: REV-ERB-alpha mediated transcriptional suppression at Bmal1 promoter in HEK293 cell reporter assay; format: functional, cell-based
T1 sequence (P20393 whole entry): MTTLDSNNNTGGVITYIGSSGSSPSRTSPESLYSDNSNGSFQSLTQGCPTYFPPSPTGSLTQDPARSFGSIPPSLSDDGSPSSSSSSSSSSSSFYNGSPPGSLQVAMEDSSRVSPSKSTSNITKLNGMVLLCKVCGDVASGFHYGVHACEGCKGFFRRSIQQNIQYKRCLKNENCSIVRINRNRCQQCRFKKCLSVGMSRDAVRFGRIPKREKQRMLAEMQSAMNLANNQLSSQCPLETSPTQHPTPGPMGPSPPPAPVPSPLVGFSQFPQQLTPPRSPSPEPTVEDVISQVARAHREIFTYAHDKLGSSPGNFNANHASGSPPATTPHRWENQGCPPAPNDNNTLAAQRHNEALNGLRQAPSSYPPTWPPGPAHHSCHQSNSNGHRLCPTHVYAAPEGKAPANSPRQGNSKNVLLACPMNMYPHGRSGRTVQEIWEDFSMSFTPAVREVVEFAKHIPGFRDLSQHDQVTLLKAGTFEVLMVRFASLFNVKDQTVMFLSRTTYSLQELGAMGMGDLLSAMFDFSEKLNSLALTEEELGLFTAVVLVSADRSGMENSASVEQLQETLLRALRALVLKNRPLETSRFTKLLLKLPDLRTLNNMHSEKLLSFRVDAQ

[9] = Plasma concentration after 2 hours at 10mg/kg ip dose (10mg/ml suspension in 10%DMSO/10%Tween80); format: ADME, organism-based; conditions: mouse, read-out: Conc_plasma
Procedure, shortened: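 Mice received a single 10 mg/kg i.p. dose as a 10 mg/ml suspension in DMSO/Tween80/water (10/10/80). Plasma was sampled at 1, 2, 4 and 8 h post-injection and drug concentration reported in μM. Mean ± s.e.m., n=3.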

[10] = Brain concentration after 2 hours at 10mg/kg ip dose (10mg/ml suspension in 10%DMSO/10%Tween80); format: ADME, organism-based; conditions: mouse, read-out: Conc_brain
Procedure, shortened: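 Mice given a single 10mg/kg i.p. dose as a 10mg/ml suspension in 10/10/80 DMSO/Tween80/water. Brain levels (μM) measured at 2h and 8h post injection, with plasma sampled at 1, 2, 4 and 8h. Mean ± s.e.m., n=3.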

[11] = species on record: Mus musculus; assay: Inhibition of circadian oscillations in SCN explants from Per2-luc transgenic mouse; format: functional, tissue-based
[12] = tested on: Fibroblast; assay: Inhibition of circadian oscillations in fibroblasts from Per2-luc transgenic mice; format: functional, cell-based; conditions: Mus musculus
Procedure, shortened: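 Fibroblasts (MEFs) were isolated from Per2^luc transgenic mice and treated with 5 μM compound. Circadian oscillation amplitude was followed by continuous bioluminescence recording in two independent experiments.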

[13] = Decrease in wheel-running behavior in mice in constant darkness; format: functional; conditions: Mus musculus
[14] = Decrease in Srebf1 gene expression; format: functional; conditions: Mus musculus, Liver
[15] = Toxicity in CL57BL6 mice after 7 days treatment at 100 mg/kg b.i.d in hematology screen; format: organism-based, C57BL/6; design: dose 100 mg/kg; conditions: mouse, in vivo, 168 h
Procedure, shortened: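 Vehicle-controlled C57Bl6 mice dosed chronically at 100 mg/kg b.i.d. for 7 days. Complete blood count: WBC, neutrophil, lymphocyte, monocyte, eosinophil and basophil counts and percentages; RBC, Hb, HCT, MCV, MCH, MCHC, RDW, platelet count and MPV. Mean ± s.e.m., n=6.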

CCOC(=O)N1CCC(CN(Cc2ccc(Cl)cc2)Cc2ccc([N+](=O)[O-])s2)C1 (stereo not given) [SR9009]
Plasma triglyceride [1]: -12%
Plasma cholesterol [2]: -47%
Plasma NEFA [3]: -23%
Plasma glucose [4]: -19%
Plasma insulin [5]: -35%
Plasma leptin [6]: -80%
Plasma IL-6 [7]: -72%

CCCCCNC(=O)N1CCC(CN(Cc2ccc(Cl)cc2)Cc2ccc([N+](=O)[O-])s2)C1 (stereo not given) [SR9011]
IC50 [8]: 620 nM (agonist)
concentration at 2 h [9]: 530 nM
concentration at 2 h [10]: 240 nM
Reduced_circadian_oscillation [11]: Active
Reduced_circadian_oscillation [12]: Active
ED50 [13]: 56 mg/kg
ED50 [14]: 67 mg/kg
Toxicity [15]: Not Toxic
